Data from ChEMBL document CHEMBL4011622, “The Structure-Activity Relationship of a Tetrahydroisoquinoline Class of N-Methyl-d-Aspartate Receptor Modulators that Potentiates GluN2B-Containing N-Methyl-d-Aspartate Receptors” (J Med Chem, 2017).

These compounds were tested against T1, Glutamate NMDA receptor; Grin1/Grin2b (Rattus norvegicus) (UniProt P35439+Q00960) (assay: Positive allosteric modulation of recombinant rat GluN1/GluN2B receptor expressed in xenopus laevis oocyte assessed as potentiation of glutamate and glycine-induced current response at 30 uM at holding potential -40mV by two electrode voltage clamp method relative to control).
Method in brief: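 Two-electrode voltage clamp at -40 mV, 23°C, pH 7.4 Ba²⁺ recording solution, on Xenopus oocytes expressing rat NMDA receptors. Currents were evoked by 100 µM glutamate plus 30 µM glycine, with compound co-applied (DMSO 0.05–0.5% final). […] Each compound used at least 4 oocytes from at least 2 frogs.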

SMILES	Activity	Emax
COc1ccc(OCC2c3ccc(OC(C)C)cc3CCN2C(=O)c2cccc(I)c2)cc1 (centres undefined)	159%	172%
CC(C)Oc1ccc(OCC2c3ccc(OC(C)C)cc3CCN2C(=S)c2cccc(C(F)(F)F)c2)cc1 (centres undefined)	–	191%
COc1ccc(OCC2c3ccc(NC(C)C)cc3CCN2C(=O)c2cccc(Cl)c2)cc1 (centres undefined)	138%	141%
CC(C)Oc1ccc(OCC2c3ccc(OC(C)C)cc3CCN2C(=S)c2cccc(F)c2)cc1 (centres undefined)	–	203%
CCOc1ccc(OCC2c3ccc(OC(C)C)cc3CCN2C(=S)c2ccc(F)c(Cl)c2)cc1 (centres undefined)	–	222%
CCC(CC)Oc1ccc2c(c1)CCN(C(=O)c1cccc(Cl)c1)C2COc1ccc(OC)cc1 (centres undefined)	331%	344%
COc1ccc(OCC2c3ccc(N4CCOCC4)cc3CCN2C(=O)c2cccc(Cl)c2)cc1 (centres undefined)	146%	188%
CCOc1ccc(OCC2c3ccc(OC4CCCC4)cc3CCN2C(=O)c2cccc(F)c2)cc1 (centres undefined)	202%	210%
COc1ccc(OCC2c3ccc(OC(C)C)cc3CCN2C(=O)c2ccc(Cl)cc2)cc1 (centres undefined)	163%	182%
CCOc1ccc(OCC2c3ccc(OC(C)C)cc3CCN2C(=O)c2ccc(F)c(F)c2)cc1 (centres undefined)	172%	173%
COc1ccc(OCC2c3ccc(N(C)C(C)C)cc3CCN2C(=O)c2cccc(Cl)c2)cc1 (centres undefined)	228%	235%
CC(C)Oc1ccc(OCC2c3ccc(OC(C)C)cc3CCN2C(=S)c2cccc(Cl)c2)cc1 (centres undefined)	–	209%
COc1ccc(OCC2c3ccc(N4CCOCC4)cc3CCN2C(=O)c2cccc(Br)c2)cc1 (centres undefined)	152%	165%

The compounds below were run against Glutamate NMDA receptor; Grin1/Grin2c (Rattus norvegicus) (UniProt P35439+Q00961) (assay: Positive allosteric modulation of recombinant rat GluN1/GluN2C receptor expressed in xenopus laevis oocyte assessed as potentiation of glutamate and glycine-induced current response at 30 uM at holding potential -40mV by two electrode voltage clamp method relative to control).
Method in brief: (§1)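 Two-electrode voltage clamp at -40 mV, 23°C, pH 7.4 Ba²⁺ recording solution, on Xenopus oocytes expressing rat NMDA receptors. Currents were evoked by 100 µM glutamate plus 30 µM glycine, with compound co-applied (DMSO 0.05–0.5% final). Each compound used at least 4 oocytes from at least 2 frogs.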

SMILES	Activity	Emax
COc1ccc(OCC2c3ccc(OC(C)C)cc3CCN2C(=O)c2cccc(I)c2)cc1 (centres undefined)	215%	310%
CC(C)Oc1ccc(OCC2c3ccc(OC(C)C)cc3CCN2C(=S)c2cccc(C(F)(F)F)c2)cc1 (centres undefined)	–	162%
COc1ccc(OCC2c3ccc(NC(C)C)cc3CCN2C(=O)c2cccc(Cl)c2)cc1 (centres undefined)	239%	261%
CC(C)Oc1ccc(OCC2c3ccc(OC(C)C)cc3CCN2C(=S)c2cccc(F)c2)cc1 (centres undefined)	–	158%
CCOc1ccc(OCC2c3ccc(OC(C)C)cc3CCN2C(=S)c2ccc(F)c(Cl)c2)cc1 (centres undefined)	–	159%
CCC(CC)Oc1ccc2c(c1)CCN(C(=O)c1cccc(Cl)c1)C2COc1ccc(OC)cc1 (centres undefined)	286%	294%
COc1ccc(OCC2c3ccc(N4CCOCC4)cc3CCN2C(=O)c2cccc(Cl)c2)cc1 (centres undefined)	273%	342%
CCOc1ccc(OCC2c3ccc(OC4CCCC4)cc3CCN2C(=O)c2cccc(F)c2)cc1 (centres undefined)	169%	173%
COc1ccc(OCC2c3ccc(OC(C)C)cc3CCN2C(=O)c2ccc(Cl)cc2)cc1 (centres undefined)	251%	290%
CCOc1ccc(OCC2c3ccc(OC(C)C)cc3CCN2C(=O)c2ccc(F)c(F)c2)cc1 (centres undefined)	145%	150%
COc1ccc(OCC2c3ccc(N(C)C(C)C)cc3CCN2C(=O)c2cccc(Cl)c2)cc1 (centres undefined)	404%	424%
CC(C)Oc1ccc(OCC2c3ccc(OC(C)C)cc3CCN2C(=S)c2cccc(Cl)c2)cc1 (centres undefined)	–	141%
COc1ccc(OCC2c3ccc(N4CCOCC4)cc3CCN2C(=O)c2cccc(Br)c2)cc1 (centres undefined)	279%	314%

Each compound was assayed against Ionotropic glutamate receptor NMDA 1/2D (Rattus norvegicus) (UniProt P35439+Q62645) (assay: Positive allosteric modulation of recombinant rat GluN1/GluN2D receptor expressed in xenopus laevis oocyte assessed as potentiation of glutamate and glycine-induced current response at 30 uM at holding potential -40mV by two electrode voltage clamp method relative to control).
Method in brief: as §1

SMILES	Activity	Emax
COc1ccc(OCC2c3ccc(OC(C)C)cc3CCN2C(=O)c2cccc(I)c2)cc1 (centres undefined)	408%	414%
CC(C)Oc1ccc(OCC2c3ccc(OC(C)C)cc3CCN2C(=S)c2cccc(C(F)(F)F)c2)cc1 (centres undefined)	–	133%
COc1ccc(OCC2c3ccc(NC(C)C)cc3CCN2C(=O)c2cccc(Cl)c2)cc1 (centres undefined)	333%	363%
CC(C)Oc1ccc(OCC2c3ccc(OC(C)C)cc3CCN2C(=S)c2cccc(F)c2)cc1 (centres undefined)	–	154%
CCOc1ccc(OCC2c3ccc(OC(C)C)cc3CCN2C(=S)c2ccc(F)c(Cl)c2)cc1 (centres undefined)	–	128%
CCC(CC)Oc1ccc2c(c1)CCN(C(=O)c1cccc(Cl)c1)C2COc1ccc(OC)cc1 (centres undefined)	381%	390%
COc1ccc(OCC2c3ccc(N4CCOCC4)cc3CCN2C(=O)c2cccc(Cl)c2)cc1 (centres undefined)	231%	413%
CCOc1ccc(OCC2c3ccc(OC4CCCC4)cc3CCN2C(=O)c2cccc(F)c2)cc1 (centres undefined)	161%	163%
COc1ccc(OCC2c3ccc(OC(C)C)cc3CCN2C(=O)c2ccc(Cl)cc2)cc1 (centres undefined)	244%	288%
CCOc1ccc(OCC2c3ccc(OC(C)C)cc3CCN2C(=O)c2ccc(F)c(F)c2)cc1 (centres undefined)	133%	137%
COc1ccc(OCC2c3ccc(N(C)C(C)C)cc3CCN2C(=O)c2cccc(Cl)c2)cc1 (centres undefined)	500%	549%
CC(C)Oc1ccc(OCC2c3ccc(OC(C)C)cc3CCN2C(=S)c2cccc(Cl)c2)cc1 (centres undefined)	–	152%
COc1ccc(OCC2c3ccc(N4CCOCC4)cc3CCN2C(=O)c2cccc(Br)c2)cc1 (centres undefined)	284%	425%

What follows are compounds tested against Glutamate NMDA receptor; Grin1/Grin2b (Rattus norvegicus, UniProt P35439+Q00960) (assay: Positive allosteric modulation of recombinant rat GluN1/GluN2B receptor expressed in xenopus laevis oocyte assessed as potentiation of glutamate and glycine-induced current response at holding potential -40mV by two electrode voltage clamp method).
Method in brief: as §1

SMILES	EC50
COc1ccc(OCC2c3ccc(OC(C)C)cc3CCN2C(=O)c2cccc(C(F)(F)F)c2)cc1 (centres undefined)	6100 nM
COc1ccc(OCC2c3ccc(OCC(C)C)cc3CCN2C(=O)c2cccc(Cl)c2)cc1 (centres undefined)	1500 nM
COc1ccc(OCC2c3ccc(OC(C)C)cc3CCN2C(=O)c2cccc(I)c2)cc1 (centres undefined)	1700 nM
CC(C)Oc1ccc(OCC2c3ccc(OC(C)C)cc3CCN2C(=S)c2cccc(C(F)(F)F)c2)cc1 (centres undefined)	270 nM
COc1ccc(OCC2c3ccc(NC(C)C)cc3CCN2C(=O)c2cccc(Cl)c2)cc1 (centres undefined)	9300 nM
CC(C)Oc1ccc(OCC2c3ccc(OC(C)C)cc3CCN2C(=S)c2cccc(F)c2)cc1 (centres undefined)	670 nM
CCOc1ccc(OCC2c3ccc(OC(C)C)cc3CCN2C(=S)c2ccc(F)c(Cl)c2)cc1 (centres undefined)	840 nM
CCC(CC)Oc1ccc2c(c1)CCN(C(=O)c1cccc(Cl)c1)C2COc1ccc(OC)cc1 (centres undefined)	1800 nM
COc1ccc(OCC2c3ccc(N4CCOCC4)cc3CCN2C(=O)c2cccc(Cl)c2)cc1 (centres undefined)	9300 nM
CCOc1ccc(OCC2c3ccc(OC4CCCC4)cc3CCN2C(=O)c2cccc(F)c2)cc1 (centres undefined)	4400 nM
COc1ccc(OCC2c3ccc(OC(C)C)cc3CCN2C(=O)c2ccc(Cl)cc2)cc1 (centres undefined)	12000 nM
CCOc1ccc(OCC2c3ccc(OC(C)C)cc3CCN2C(=O)c2ccc(F)c(F)c2)cc1 (centres undefined)	3700 nM
COc1ccc(OCC2c3ccc(N(C)C(C)C)cc3CCN2C(=O)c2cccc(Cl)c2)cc1 (centres undefined)	5900 nM
CC(C)Oc1ccc(OCC2c3ccc(OC(C)C)cc3CCN2C(=S)c2cccc(Cl)c2)cc1 (centres undefined)	550 nM
COc1ccc(OCC2c3ccc(N4CCOCC4)cc3CCN2C(=O)c2cccc(Br)c2)cc1 (centres undefined)	4800 nM

What follows are compounds tested against Glutamate NMDA receptor; Grin1/Grin2c (Rattus norvegicus, UniProt P35439+Q00961) (assay: Positive allosteric modulation of recombinant rat GluN1/GluN2C receptor expressed in xenopus laevis oocyte assessed as potentiation of glutamate and glycine-induced current response at holding potential -40mV by two electrode voltage clamp method).
Method in brief: as §1

SMILES	EC50
COc1ccc(OCC2c3ccc(OC(C)C)cc3CCN2C(=O)c2cccc(C(F)(F)F)c2)cc1 (centres undefined)	1700 nM
COc1ccc(OCC2c3ccc(OCC(C)C)cc3CCN2C(=O)c2cccc(Cl)c2)cc1 (centres undefined)	900 nM
COc1ccc(OCC2c3ccc(OC(C)C)cc3CCN2C(=O)c2cccc(I)c2)cc1 (centres undefined)	690 nM
CC(C)Oc1ccc(OCC2c3ccc(OC(C)C)cc3CCN2C(=S)c2cccc(C(F)(F)F)c2)cc1 (centres undefined)	340 nM
COc1ccc(OCC2c3ccc(NC(C)C)cc3CCN2C(=O)c2cccc(Cl)c2)cc1 (centres undefined)	4700 nM
CC(C)Oc1ccc(OCC2c3ccc(OC(C)C)cc3CCN2C(=S)c2cccc(F)c2)cc1 (centres undefined)	700 nM
CCOc1ccc(OCC2c3ccc(OC(C)C)cc3CCN2C(=S)c2ccc(F)c(Cl)c2)cc1 (centres undefined)	350 nM
CCC(CC)Oc1ccc2c(c1)CCN(C(=O)c1cccc(Cl)c1)C2COc1ccc(OC)cc1 (centres undefined)	1600 nM
COc1ccc(OCC2c3ccc(N4CCOCC4)cc3CCN2C(=O)c2cccc(Cl)c2)cc1 (centres undefined)	4700 nM
CCOc1ccc(OCC2c3ccc(OC4CCCC4)cc3CCN2C(=O)c2cccc(F)c2)cc1 (centres undefined)	4500 nM
COc1ccc(OCC2c3ccc(OC(C)C)cc3CCN2C(=O)c2ccc(Cl)cc2)cc1 (centres undefined)	9500 nM
CCOc1ccc(OCC2c3ccc(OC(C)C)cc3CCN2C(=O)c2ccc(F)c(F)c2)cc1 (centres undefined)	1800 nM
COc1ccc(OCC2c3ccc(N(C)C(C)C)cc3CCN2C(=O)c2cccc(Cl)c2)cc1 (centres undefined)	2000 nM
CC(C)Oc1ccc(OCC2c3ccc(OC(C)C)cc3CCN2C(=S)c2cccc(Cl)c2)cc1 (centres undefined)	480 nM
COc1ccc(OCC2c3ccc(N4CCOCC4)cc3CCN2C(=O)c2cccc(Br)c2)cc1 (centres undefined)	3000 nM

The compounds below were run against Ionotropic glutamate receptor NMDA 1/2D (Rattus norvegicus, UniProt P35439+Q62645) (assay: Positive allosteric modulation of recombinant rat GluN1/GluN2D receptor expressed in xenopus laevis oocyte assessed as potentiation of glutamate and glycine-induced current response at holding potential -40mV by two electrode voltage clamp method).
Method in brief: as §1

SMILES	EC50
COc1ccc(OCC2c3ccc(OC(C)C)cc3CCN2C(=O)c2cccc(C(F)(F)F)c2)cc1 (centres undefined)	2700 nM
COc1ccc(OCC2c3ccc(OCC(C)C)cc3CCN2C(=O)c2cccc(Cl)c2)cc1 (centres undefined)	1400 nM
COc1ccc(OCC2c3ccc(OC(C)C)cc3CCN2C(=O)c2cccc(I)c2)cc1 (centres undefined)	1600 nM
CC(C)Oc1ccc(OCC2c3ccc(OC(C)C)cc3CCN2C(=S)c2cccc(C(F)(F)F)c2)cc1 (centres undefined)	330 nM
COc1ccc(OCC2c3ccc(NC(C)C)cc3CCN2C(=O)c2cccc(Cl)c2)cc1 (centres undefined)	5100 nM
CC(C)Oc1ccc(OCC2c3ccc(OC(C)C)cc3CCN2C(=S)c2cccc(F)c2)cc1 (centres undefined)	1200 nM
CCOc1ccc(OCC2c3ccc(OC(C)C)cc3CCN2C(=S)c2ccc(F)c(Cl)c2)cc1 (centres undefined)	440 nM
CCC(CC)Oc1ccc2c(c1)CCN(C(=O)c1cccc(Cl)c1)C2COc1ccc(OC)cc1 (centres undefined)	1700 nM
COc1ccc(OCC2c3ccc(N4CCOCC4)cc3CCN2C(=O)c2cccc(Cl)c2)cc1 (centres undefined)	22000 nM
CCOc1ccc(OCC2c3ccc(OC4CCCC4)cc3CCN2C(=O)c2cccc(F)c2)cc1 (centres undefined)	4900 nM
COc1ccc(OCC2c3ccc(OC(C)C)cc3CCN2C(=O)c2ccc(Cl)cc2)cc1 (centres undefined)	11000 nM
CCOc1ccc(OCC2c3ccc(OC(C)C)cc3CCN2C(=O)c2ccc(F)c(F)c2)cc1 (centres undefined)	2900 nM
COc1ccc(OCC2c3ccc(N(C)C(C)C)cc3CCN2C(=O)c2cccc(Cl)c2)cc1 (centres undefined)	4000 nM
CC(C)Oc1ccc(OCC2c3ccc(OC(C)C)cc3CCN2C(=S)c2cccc(Cl)c2)cc1 (centres undefined)	410 nM
COc1ccc(OCC2c3ccc(N4CCOCC4)cc3CCN2C(=O)c2cccc(Br)c2)cc1 (centres undefined)	4300 nM

The compounds below were run against T1, Glutamate NMDA receptor; Grin1/Grin2b (Rattus norvegicus) (assay: Positive allosteric modulation of recombinant rat GluN1/GluN2B receptor expressed in xenopus laevis oocyte assessed as compound concentration required to show two fold increase in glutamate and glycine-induced current response at holding potential -40mV by two electrode voltage clamp method).

SMILES	CD
CC(C)Oc1ccc(OCC2c3ccc(OC(C)C)cc3CCN2C(=S)c2cccc(F)c2)cc1 (centres undefined)	9 µM
CCOc1ccc(OCC2c3ccc(OC(C)C)cc3CCN2C(=S)c2ccc(F)c(Cl)c2)cc1 (centres undefined)	17 µM
CC(C)Oc1ccc(OCC2c3ccc(OC(C)C)cc3CCN2C(=S)c2cccc(Cl)c2)cc1 (centres undefined)	4 µM
